Test results reported in PMC8395693 (JACS Au, 2021).

Test system: not given
Assay: not given
Details: based on gold; cited from earlier work

Row | SMILES | MTD (maximum tolerated dose) [mg/kg]
1 | CC(=O)OC[C@H]1O[C@@H]([S-])[C@H](OC(C)=O)[C@@H](OC(C)=O)[C@@H]1OC(C)=O.CCP(CC)CC.[Au+] [auranofin] | 12

Test system: MDA-MB-231
Assay: Cell viability
Assay type: cell-based
Details: Homo sapiens, MDA-MB-231, 72 h, read-out: IC50 value
Procedure, shortened: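 Test compounds were added from stock solutions so that the final DMSO was <1%, and MDA-MB-231 cells were incubated with them for 72 h. Viability was read after exposure and IC50 derived. Data are mean ± s.e.m., n = 3.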

Row | SMILES | IC50 [µM]
2 | c1cnc2c(c1)ccc1cccnc12 [1,10-phenantrholine] | 7.21 ± 1.68
3 | Cc1ccnc2c1ccc1c(C)ccnc12 [4,7-dimethylphenanthroline] | 14.1 ± 2.58

Same assay, conditions: read-out: IC50 value; MDA-MB-231, MTT assay, 72 h, mean ± s.e.m., n = 3

Row | SMILES | IC50 [µM]
4 | [Au+].[F][Sb-]([F])([F])([F])([F])[F].c1ccc(-c2ccccn2)nc1.c1ccc(P(c2ccccc2)c2ccccc2)cc1 [AuTri-3] | 6.56 ± 0.354
5 | [Au+].[F][Sb-]([F])([F])([F])([F])[F].c1ccc([As](c2ccccc2)c2ccccc2)cc1.c1cnc2c(c1)ccc1cccnc12 [AuTri-4] | 3.98 ± 0.359
6 | [F][Sb-]([F])([F])([F])([F])[F].[Na+] [NaSbF6] | > 50
7 | CC(=O)OC[C@H]1O[C@@H]([S-])[C@H](OC(C)=O)[C@@H](OC(C)=O)[C@@H]1OC(C)=O.CCP(CC)CC.[Au+] [auranofin] | 1.31 ± 0.15
8 | c1ccc(-c2ccnc3c2ccc2c(-c4ccccc4)ccnc23)cc1 [bathophenanthroline] | 7.48 ± 1.64
9 | c1ccc(-c2ccccn2)nc1 [bipyridine] | 17.5 ± 0.354
10 | N.N.[Cl][Pt][Cl] [cisplatin] | 34.6 ± 0.783

Test system: MDA-MB-231
Assay: Transmission electron microscopy of mitochondrial morphology
Assay type: cell-based
Details: AuTri-9 10 µM, 1 h
Procedure, shortened: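 MDA-MB-231 cells were exposed to the test compound for 1 h. Vehicle wells received 1% DMSO. Reference inducers were run alongside: staurosporine (apoptosis), hydrogen peroxide (necrosis), rapamycin (autophagy) and erastin (ferroptosis). Mitochondria were imaged by TEM. Maximal cristae width was measured in 10 randomly chosen cells on randomly chosen mitochondria, with up to 3 cristae per mitochondrion and 100 cristae per cell, given as mean ± s.e.m.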

Row | SMILES | morphological changes in mitochondria (TEM)
11 | OO [H2O2, hydrogen peroxide] | mitochondrial structure remains intact
12 | CCOc1ccccc1-n1c(C(C)N2CCN(C(=O)COc3ccc(Cl)cc3)CC2)nc2ccccc2c1=O (centres unmarked) [erastin] | mitochondrial shrinkage
13 | CO[C@H]1C[C@@H]2CC[C@@H](C)[C@@](O)(O2)C(=O)C(=O)N2CCCC[C@H]2C(=O)O[C@H]([C@H](C)C[C@@H]2CC[C@@H](O)[C@H](OC)C2)CC(=O)[C@H](C)/C=C(\C)[C@@H](O)[C@@H](OC)C(=O)[C@H](C)C[C@H](C)/C=C/C=C/C=C/1C [rapamycin] | no distinct morphological changes to mitochondria
14 | CN[C@@H]1C[C@H]2O[C@@](C)([C@@H]1OC)n1c3ccccc3c3c4c(c5c6ccccc6n2c5c31)C(=O)NC4 [staurosporine] | no distinct morphological changes to mitochondria
